Reference: ChEMBL document CHEMBL3421580, “Discovery of autophagy inhibitors with antiproliferative activity in lung and pancreatic cancer cells” (ACS Med Chem Lett, 2015)
Activity calls are given as the source filed them. The rule behind the calls is not given here.

What was measured:
[1] = Antiproliferative activity against human H460 cells after 72 hrs by SRB method; assay type: functional, cell-based; settings: NCI-H460, 72 h
Outline: (§1)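 SRB growth assay: cells exposed to compounds over a 100-fold concentration range for 72 h, then cell number quantified. IC50 calculated from the curves. Means of at least 3 experiments, each run in triplicate.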

[2] = Antiproliferative activity against human HCC827 cells after 72 hrs by SRB method; assay type: functional, cell-based; settings: HCC827, 72 h; outline: as §1
[3] = Antiproliferative activity against human BxPC3 cells after 72 hrs by SRB method; assay type: functional, cell-based; settings: BXPC-3, 72 h; outline: as §1
[4] = Inhibition of colony formation in human H460 cells at 6.5 to 100 uM treated for 24 hrs followed by incubation in drug free medium for 10 days by crystal violet staining-based assay relative to hydroxychloroquine; assay type: functional, NCI-H460
Outline: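 H460 cells exposed to drug for 24 h, after which medium was replaced with drug-free medium. Colonies grew for another 10 days and were stained with crystal violet.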

[5] = system: NCI-H460; test: Induction of apoptosis in human H460 cells after 24 hrs by annexin-V staining-based flow cytometry; assay type: functional, cell-based
Outline: (§2)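 Apoptosis in treated H460 cells was detected by binding of APC-conjugated annexin V to surface phosphatidylserine, measured by flow cytometry. Means ± SD of 3 experiments; p < 0.05 taken as significant.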

[6] = system: NCI-H460; test: Induction of apoptosis in human H460 cells at 25 to 75 uM after 24 hrs by annexin-V staining-based flow cytometry; assay type: functional, cell-based; outline: as §2
[7] = system: NCI-H3122; test: Inhibition of autophagy in human NCI-H3122 cells assessed as increase in punctate LC3 expression at 25 to 50 uM after 6 hrs by fluorescence microscopic analysis; assay type: functional, cell-based
Outline: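 NCI-H3122 NSCLC cells transfected with a mCherry-EGFP-LC3B tandem reporter, then treated 6 h. Cells fixed and green, red and yellow fluorescent puncta examined by fluorescence microscopy.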

[8] = system: NCI-H460; test: Inhibition of autophagy in human H460 cells assessed as increase in punctate LC3 level after 24 hrs by immunoblot analysis; assay type: functional, cell-based
Outline: (§3)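 H460 cells treated 24 h across a concentration series, or with 10 μM compound for varying times, or at 10 μM for 24 h. Cell extracts immunoblotted with anti-LC3 to separate LC3-I from autophagosome-bound LC3-II. Actin probed as loading control.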

[9] = system: NCI-H460; test: Inhibition of autophagy in human H460 cells assessed as increase in punctate LC3 level at 10 uM by immunoblot analysis; assay type: functional, cell-based; settings: TDE = time-dependent effect; outline: as §3
[10] = system: NCI-H460; test: Inhibition of autophagy in human H460 cells assessed as increase in p62 level after 24 hrs by immunoblot analysis; assay type: functional, cell-based
Outline: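 H460 cells exposed 24 h to a concentration series. Extracts immunoblotted for p62, with actin as loading control.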

[11] = Ratio of hydroxychloroquine IC50 to compound IC50 for human H460 cells; assay type: functional
[12] = Ratio of hydroxychloroquine IC50 to compound IC50 for human HCC827 cells; assay type: functional
[13] = system: BXPC-3; test: Ratio of hydroxychloroquine IC50 to compound IC50 for human BxPC3 cells; assay type: functional
[14] = system: NCI-H460; test: Inhibition of autophagy in human H460 cells assessed as increase in LC3-2 level at 10 uM after 24 hrs by immunoblot analysis
[15] = Cytotoxicity against human 1205 Lu cells after 72 hrs by MTT assay; assay type: functional, cell-based
[16] = Cytotoxicity against human C8161 cells after 72 hrs by MTT assay; assay type: functional, cell-based; settings: C8161, 72 h
[17] = Cytotoxicity against human LN229 cells after 72 hrs by MTT assay; assay type: functional, cell-based; settings: LN-229, 72 h
[18] = system: HT-29; test: Cytotoxicity against human HT-29 cells after 72 hrs by MTT assay; assay type: functional, cell-based; settings: HT-29, 72 h
[19] = system: MDA-MB-231; test: Cytotoxicity against human MDA-MB-231 cells after 72 hrs by MTT assay; assay type: functional, cell-based; settings: MDA-MB-231, 72 h, pooled result: one value given for 7 cell lines, strains, targets or settings
[20] = species on record: Homo sapiens; test: Cmax in human at 1200 mg; assay type: ADME, organism-based; set-up: dose 1200 mg; settings: in vivo

Compound	IC50 [1] [µM]	IC50 [2] [µM]	IC50 [3] [µM]	Ratio IC50 [11]	Ratio IC50 [12]	Ratio IC50 [13]	other results
CN(CCNCc1cn(Cc2ccc(Cl)cc2)nn1)CCNc1ccnc2cc(Cl)ccc12	11	7.6	5.8	7	7	7	Ratio [4]: >10; Activity [5]: Dose-dependent effect; Activity [6]: Active; inhibition [7]: Active; inhibition [8]: Dose-dependent effect; inhibition [9]: tde; inhibition [10]: Dose-dependent effect; inhibition [14]: Active
CN(CCNCc1cn(CCc2ccccc2)nn1)CCNc1ccnc2cc(Cl)ccc12	24	15	13	3.2	3.2	3.2	
CN(CCNCc1cn(-c2ccnc3cc(Cl)ccc23)nn1)CCNc1ccnc2cc(Cl)ccc12	16	18	8.8	3.9	3.9	3.9	
CN(CCNCc1cn(CCn2c(=O)[nH]c3ccccc3c2=O)nn1)CCNc1ccnc2cc(Cl)ccc12	147	> 200					
CN(CCNCc1cn(CCC(=O)Nc2ccccn2)nn1)CCNc1ccnc2cc(Cl)ccc12	> 200	> 200					
CN(CCNCc1cn(CC(=O)O)nn1)CCNc1ccnc2cc(Cl)ccc12	> 200	> 200					
C#CCNCCN(C)CCNc1ccnc2cc(Cl)ccc12	69	105					
CCN(CC)CCCC(C)Nc1ccnc2cc(Cl)ccc12 (stereo not given) [CHLOROQUINE]	52	76	25	1.2	1.2	1.2	Activity [6]: Active; IC50 [15]: 3.6 µM; IC50 [16]: 3.6 µM; IC50 [17]: 3.6 µM; IC50 [18]: 3.6 µM
CN(CCNCc1cn(Cc2nc3ccccc3[nH]2)nn1)CCNc1ccnc2cc(Cl)ccc12	120	164					
CN(CCNCc1cn(CCCn2nn[nH]c2=O)nn1)CCNc1ccnc2cc(Cl)ccc12	> 200	> 200					
CN(CCNCc1cn(-c2ccc(Cl)cc2)nn1)CCNc1ccnc2cc(Cl)ccc12	14	9.5	9.1	5.2	5.2	5.2	
CN(CCNCc1cn(-c2ccccc2Cl)nn1)CCNc1ccnc2cc(Cl)ccc12	20	12	11	4	4	4	
CN(CCNCc1cn(CCc2c[nH]c3ccccc23)nn1)CCNc1ccnc2cc(Cl)ccc12	12	8.5	7.6	6	6	6	
Clc1ccc2c(NCCNCc3cn(-c4ccnc5cc(Cl)ccc45)nn3)ccnc2c1	21	16	14	3.2	3.2	3.2	
CN(CCNCc1cn(-c2ccccc2)nn1)CCNc1ccnc2cc(Cl)ccc12	25	26	10	2.9	2.9	2.9	
CN(CCNCc1cn(C(C)(C)C)nn1)CCNc1ccnc2cc(Cl)ccc12	79	56	39				
CN(CCNCc1cn(CCCO)nn1)CCNc1ccnc2cc(Cl)ccc12	> 200	> 200					
CN(CCNCc1cn(Cc2ccccc2)nn1)CCNc1ccnc2cc(Cl)ccc12	32	16	9.7	3.1	3.1	3.1	
CN(CCNCc1cn(Cc2nc3cc(Cl)ccc3[nH]2)nn1)CCNc1ccnc2cc(Cl)ccc12	59	65	44				
CN(CCNCc1cn(CC(=O)Nc2cccc3ccc(O)cc23)nn1)CCNc1ccnc2cc(Cl)ccc12	67	86					
CN(CCNCc1cn(Cc2ccc(Br)cc2)nn1)CCNc1ccnc2cc(Cl)ccc12	12	9.3	8.7	5.7	5.7	5.7	
CN(CCNCc1cn(-c2ccc(Br)cc2)nn1)CCNc1ccnc2cc(Cl)ccc12	15	11	7.9	5	5	5	
Clc1ccc2c(-n3cc(CNCc4cn(-c5ccnc6cc(Cl)ccc56)nn4)nn3)ccnc2c1	70	72	78				
CN(CCNCc1cn(-c2cccc(Cl)c2)nn1)CCNc1ccnc2cc(Cl)ccc12	17	9.4	12	4.7	4.7	4.7	
CN(CCNCc1cn(-c2nc3ccccc3[nH]2)nn1)CCNc1ccnc2cc(Cl)ccc12	33	32	16	2.1	2.1	2.1	
CN(CCNCc1cn(-c2ccc(F)cc2)nn1)CCNc1ccnc2cc(Cl)ccc12	34	19	12	2.8	2.8	2.8	
CN(CCNc1ccnc2cc(Cl)ccc12)Cc1cn(-c2ccnc3cc(Cl)ccc23)nn1	29	18	16	2.7	2.7	2.7	
CCN(CC)CCNc1ccc(C)c2sc3ccccc3c(=O)c12 [LUCANTHONE]							IC50 [19]: 5.7 µM
CCN(CCO)CCCC(C)Nc1ccnc2cc(Cl)ccc12 (stereo not given) [HYDROXYCHLOROQUINE]	74	65	33				Cmax [20]: 7 µM; Activity [6]: Active; inhibition [7]: Active; inhibition [8]: Dose-dependent effect; inhibition [9]: tde; inhibition [10]: Dose-dependent effect; inhibition [14]: Active
